ChEMBL document CHEMBL1649124, “Genetic variability among ampC genes from acinetobacter genomic species 3” (Antimicrob Agents Chemother, 2009)
Converted amounts (≈) assume the structure as drawn. One block for each molecule: values may come before it.

How the values were obtained:
Type in all cases: functional
[1] = system: Acinetobacter pittii; experiment: Antibacterial activity against Acinetobacter genomosp. 3 isolate 14 by Etest method
In short: (§1)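 MICs for AG3 clinical isolates were read by Etest following the manufacturer's instructions. Isolates were stored at –80°C in 10% Brucella glycerol broth before testing.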

[2] = system: Acinetobacter pittii; experiment: Antibacterial activity against Acinetobacter genomosp. 3 isolate 20 by Etest method; in short: as §1
[3] = system: Acinetobacter pittii; experiment: Antibacterial activity against Acinetobacter genomosp. 3 isolate 21 by Etest method; in short: as §1
[4] = system: Acinetobacter pittii; experiment: Antibacterial activity against Acinetobacter genomosp. 3 isolate 52 by Etest method; in short: as §1
[5] = system: Acinetobacter pittii; experiment: Antibacterial activity against Acinetobacter genomosp. 3 isolate 56 by Etest method; in short: as §1
[6] = system: Acinetobacter pittii; experiment: Antibacterial activity against Acinetobacter genomosp. 3 isolate 60 by Etest method; in short: as §1
[7] = system: Acinetobacter pittii; experiment: Antibacterial activity against Acinetobacter genomosp. 3 isolate 65 by Etest method; in short: as §1
[8] = system: Acinetobacter pittii; experiment: Antibacterial activity against Acinetobacter genomosp. 3 isolate 67 by Etest method; in short: as §1
[9] = system: Escherichia coli; experiment: Antibacterial activity against Escherichia coli DH5alpha by Etest method
In short: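 E. coli DH5α host strain, grown at 37°C in LB medium. MICs of β-lactams determined by Etest following the manufacturer's instructions.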

[10] = system: Acinetobacter pittii; experiment: Antibacterial activity against Acinetobacter genomosp. 3 isolate 69 by Etest method; in short: as §1
[11] = system: Acinetobacter pittii; experiment: Antibacterial activity against Acinetobacter genomosp. 3 isolate 90 by Etest method; in short: as §1
[12] = system: Acinetobacter pittii; experiment: Antibacterial activity against Acinetobacter genomosp. 3 isolate 103 by Etest method; in short: as §1
[13] = system: Acinetobacter pittii; experiment: Antibacterial activity against Acinetobacter genomosp. 3 isolate 109 by Etest method; in short: as §1
[14] = system: Acinetobacter pittii; experiment: Antibacterial activity against Acinetobacter genomosp. 3 isolate 128 by Etest method; in short: as §1
[15] = system: Acinetobacter pittii; experiment: Antibacterial activity against Acinetobacter genomosp. 3 isolate 195 by Etest method; in short: as §1
[16] = system: Acinetobacter pittii; experiment: Antibacterial activity against Acinetobacter genomosp. 3 isolate 243 by Etest method; in short: as §1
[17] = system: Escherichia coli; experiment: Antibacterial activity against Escherichia coli DH5alpha carrying ampC gene of Acinetobacter genomosp. 3 isolate 14 by Etest method
In short: (§2)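 E. coli DH5α expressing the AG3 isolate ampC gene, PCR-amplified (high-fidelity system, 28 cycles) and cloned into BamHI/HindIII sites of pBGS18 (kanamycin marker) under the CTX-M-14 β-lactamase promoter. Grown at 37°C in LB, with kanamycin 50 µg/ml when needed. β-Lactam MICs determined by Etest per the manufacturer's instructions.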

[18] = system: Escherichia coli; experiment: Antibacterial activity against Escherichia coli DH5alpha carrying ampC gene of Acinetobacter genomosp. 3 isolate 20 by Etest method; in short: as §2
[19] = system: Escherichia coli; experiment: Antibacterial activity against Escherichia coli DH5alpha carrying ampC gene of Acinetobacter genomosp. 3 isolate 56 by Etest method; in short: as §2
[20] = system: Escherichia coli; experiment: Antibacterial activity against Escherichia coli DH5alpha carrying ampC gene of Acinetobacter genomosp. 3 isolate 65 by Etest method; in short: as §2
[21] = system: Escherichia coli; experiment: Antibacterial activity against Escherichia coli DH5alpha carrying ampC gene of Acinetobacter genomosp. 3 isolate 69 by Etest method; in short: as §2
[22] = system: Escherichia coli; experiment: Antibacterial activity against Escherichia coli DH5alpha carrying ampC gene of Acinetobacter genomosp. 3 isolate 103 by Etest method; in short: as §2
[23] = system: Escherichia coli; experiment: Antibacterial activity against Escherichia coli DH5alpha carrying ampC gene of Acinetobacter genomosp. 3 isolate 109 by Etest method; in short: as §2
[24] = system: Escherichia coli; experiment: Antibacterial activity against Escherichia coli DH5alpha carrying ampC gene of Acinetobacter genomosp. 3 isolate 195 by Etest method; in short: as §2

SMILES: CO[C@@]1(NC(=O)Cc2cccs2)C(=O)N2C(C(=O)O)=C(COC(N)=O)CS[C@@H]21 [CEFOXITIN]
MIC [1]: > 256 µg/mL | MIC [2]: > 256 µg/mL | MIC [3]: > 256 µg/mL | MIC [4]: > 256 µg/mL | MIC [5]: 64 µg/mL (≈ 150 µM) | MIC [6]: > 256 µg/mL | MIC [7]: 128 µg/mL (≈ 299 µM) | MIC [8]: > 256 µg/mL | MIC [9]: 2 µg/mL (≈ 4.68 µM) | MIC [10]: > 256 µg/mL | MIC [11]: 128 µg/mL (≈ 299 µM) | MIC [12]: 192 µg/mL (≈ 449 µM) | MIC [13]: > 256 µg/mL | MIC [14]: 128 µg/mL (≈ 299 µM) | MIC [15]: > 256 µg/mL | MIC [16]: 48 µg/mL (≈ 112 µM) | MIC [17]: 32 µg/mL (≈ 74.9 µM) | MIC [18]: 32 µg/mL (≈ 74.9 µM) | MIC [19]: 16 µg/mL (≈ 37.4 µM) | MIC [20]: 3 µg/mL (≈ 7.02 µM) | MIC [21]: 16 µg/mL (≈ 37.4 µM) | MIC [22]: 32 µg/mL (≈ 74.9 µM) | MIC [23]: 24 µg/mL (≈ 56.1 µM) | MIC [24]: 24 µg/mL (≈ 56.1 µM)

SMILES: CO/N=C(\C(=O)N[C@@H]1C(=O)N2C(C(=O)O)=C(COC(N)=O)CS[C@H]12)c1ccco1 [CEFUROXIME]
MIC [1]: 32 µg/mL (≈ 75.4 µM) | MIC [2]: 48 µg/mL (≈ 113 µM) | MIC [3]: 48 µg/mL (≈ 113 µM) | MIC [4]: 32 µg/mL (≈ 75.4 µM) | MIC [5]: 16 µg/mL (≈ 37.7 µM) | MIC [6]: 64 µg/mL (≈ 151 µM) | MIC [7]: 24 µg/mL (≈ 56.6 µM) | MIC [8]: 48 µg/mL (≈ 113 µM) | MIC [9]: 1.5 µg/mL (≈ 3.53 µM) | MIC [10]: 32 µg/mL (≈ 75.4 µM) | MIC [11]: 16 µg/mL (≈ 37.7 µM) | MIC [12]: 48 µg/mL (≈ 113 µM) | MIC [13]: 32 µg/mL (≈ 75.4 µM) | MIC [14]: 32 µg/mL (≈ 75.4 µM) | MIC [15]: 64 µg/mL (≈ 151 µM) | MIC [16]: 32 µg/mL (≈ 75.4 µM) | MIC [17]: 64 µg/mL (≈ 151 µM) | MIC [18]: 96 µg/mL (≈ 226 µM) | MIC [19]: 48 µg/mL (≈ 113 µM) | MIC [20]: 4 µg/mL (≈ 9.43 µM) | MIC [21]: 32 µg/mL (≈ 75.4 µM) | MIC [22]: 64 µg/mL (≈ 151 µM) | MIC [23]: 32 µg/mL (≈ 75.4 µM) | MIC [24]: 48 µg/mL (≈ 113 µM)

MIC [1]: 2050 µg/mL (≈ 4700 µM) | MIC [2]: 1020 µg/mL (≈ 2350 µM) | MIC [3]: 512 µg/mL (≈ 1170 µM) | MIC [4]: 1020 µg/mL (≈ 2350 µM) | MIC [5]: 512 µg/mL (≈ 1170 µM) | MIC [6]: 1020 µg/mL (≈ 2350 µM) | MIC [7]: 1020 µg/mL (≈ 2350 µM) | MIC [8]: 1880 µg/mL (≈ 4300 µM) | MIC [10]: > 2050 µg/mL | MIC [11]: 512 µg/mL (≈ 1170 µM) | MIC [12]: 1020 µg/mL (≈ 2350 µM) | MIC [13]: 2050 µg/mL (≈ 4700 µM) | MIC [14]: 2050 µg/mL (≈ 4700 µM) | MIC [15]: 1020 µg/mL (≈ 2350 µM) | MIC [16]: 2050 µg/mL (≈ 4700 µM)
SMILES: Cc1onc(-c2ccccc2Cl)c1C(=O)N[C@@H]1C(=O)N2[C@@H]1SC(C)(C)[C@@H]2C(=O)O [CLOXACILLIN]

SMILES: CC1(C)S[C@@H]2[C@H](NC(=O)[C@H](N)c3ccccc3)C(=O)N2[C@H]1C(=O)O [AMPICILLIN]
MIC [2]: > 256 µg/mL | MIC [9]: 3 µg/mL (≈ 8.59 µM) | MIC [12]: > 256 µg/mL | MIC [17]: 128 µg/mL (≈ 366 µM) | MIC [18]: 96 µg/mL (≈ 275 µM) | MIC [19]: 96 µg/mL (≈ 275 µM) | MIC [20]: 32 µg/mL (≈ 91.6 µM) | MIC [21]: 96 µg/mL (≈ 275 µM) | MIC [22]: 128 µg/mL (≈ 366 µM) | MIC [23]: 64 µg/mL (≈ 183 µM) | MIC [24]: 96 µg/mL (≈ 275 µM)

SMILES: CO/N=C(\C(=O)N[C@@H]1C(=O)N2C(C(=O)O)=C(COC(C)=O)CS[C@H]12)c1csc(N)n1 [CEFOTAXIME]
MIC [1]: 24 µg/mL (≈ 52.7 µM) | MIC [2]: 16 µg/mL (≈ 35.1 µM) | MIC [3]: 24 µg/mL (≈ 52.7 µM) | MIC [4]: 12 µg/mL (≈ 26.3 µM) | MIC [5]: 4 µg/mL (≈ 8.78 µM) | MIC [6]: 24 µg/mL (≈ 52.7 µM) | MIC [7]: 12 µg/mL (≈ 26.3 µM) | MIC [8]: 16 µg/mL (≈ 35.1 µM) | MIC [9]: 0.064 µg/mL (≈ 0.141 µM) | MIC [10]: 16 µg/mL (≈ 35.1 µM) | MIC [11]: 12 µg/mL (≈ 26.3 µM) | MIC [12]: 16 µg/mL (≈ 35.1 µM) | MIC [13]: 16 µg/mL (≈ 35.1 µM) | MIC [14]: 12 µg/mL (≈ 26.3 µM) | MIC [15]: 24 µg/mL (≈ 52.7 µM) | MIC [16]: 16 µg/mL (≈ 35.1 µM) | MIC [17]: 0.75 µg/mL (≈ 1.65 µM) | MIC [18]: 0.125 µg/mL (≈ 0.274 µM) | MIC [19]: 0.38 µg/mL (≈ 0.834 µM) | MIC [20]: 25 µg/mL (≈ 54.9 µM) | MIC [21]: 0.38 µg/mL (≈ 0.834 µM) | MIC [22]: 0.75 µg/mL (≈ 1.65 µM) | MIC [23]: 0.38 µg/mL (≈ 0.834 µM) | MIC [24]: 0.75 µg/mL (≈ 1.65 µM)

SMILES: CO/N=C(\C(=O)N[C@@H]1C(=O)N2C(C(=O)[O-])=C(C[N+]3(C)CCCC3)CS[C@H]12)c1csc(N)n1
MIC [1]: 3 µg/mL (≈ 6.24 µM) | MIC [2]: 4 µg/mL (≈ 8.32 µM) | MIC [3]: 12 µg/mL (≈ 25 µM) | MIC [4]: 2 µg/mL (≈ 4.16 µM) | MIC [5]: 2 µg/mL (≈ 4.16 µM) | MIC [6]: 4 µg/mL (≈ 8.32 µM) | MIC [7]: 3 µg/mL (≈ 6.24 µM) | MIC [8]: 4 µg/mL (≈ 8.32 µM) | MIC [9]: 0.016 µg/mL (≈ 0.0333 µM) | MIC [10]: 3 µg/mL (≈ 6.24 µM) | MIC [11]: 16 µg/mL (≈ 33.3 µM) | MIC [12]: 3 µg/mL (≈ 6.24 µM) | MIC [13]: 2 µg/mL (≈ 4.16 µM) | MIC [14]: 2 µg/mL (≈ 4.16 µM) | MIC [15]: 6 µg/mL (≈ 12.5 µM) | MIC [16]: 3 µg/mL (≈ 6.24 µM) | MIC [17]: 0.023 µg/mL (≈ 0.0479 µM) | MIC [18]: 0.19 µg/mL (≈ 0.395 µM) | MIC [19]: 0.023 µg/mL (≈ 0.0479 µM) | MIC [20]: 0.032 µg/mL (≈ 0.0666 µM) | MIC [21]: 0.023 µg/mL (≈ 0.0479 µM) | MIC [22]: 0.032 µg/mL (≈ 0.0666 µM) | MIC [23]: 0.023 µg/mL (≈ 0.0479 µM) | MIC [24]: 0.032 µg/mL (≈ 0.0666 µM)
